This is one part of a sample in which hits are shown more often than they occur.
UPR XBP1 act: adaptive UPR (XBP1) activation | CHO-XBP1 luciferase reporter, IRE1-XBP1 UPR activation, luminescence; percent of tunicamycin response, DMSO as zero | activation, % at 20 µM | hit rate 0.33% among 330,000 | AID 463104;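 active = versus positive control, 20 µM dose yields 30% or more activation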;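 also: 100% = tunicamycin at 10 µg/mL and 0% = DMSO only wells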
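Material: CHO-XBP1 cells stably carrying IRE1-XBP1-driven luciferase reporter / Amount: 1000 cells per well / Compound: 20 µM, 1% DMSO / Times: 6 h treatment, 37 °C / Detection: luciferase luminescence / Measure: % activation of reporter signal versus tunicamycin and DMSO controls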
CHOP inh: inhibitors of CHOP induction in ER stress response | CHO-K1 CHOP-promoter luciferase, tunicamycin-induced, 15-18 h | inhibition, % at 10 µM | hit rate 3.8% among 220,000;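 active = compounds that reduced the stress-induced luciferase reporter signal by more than about 70% of percent inhibition, limit read from the data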;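 also: 0% = tunicamycin plus vehicle and 100% = wells without tunicamycin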
FXN GAA850 act: activators of GAA850 frataxin (FXN) promoter. activation, % at 6 µM. HEK293 lucGAA850 FXN promoter luciferase reporter, 24 h; percent of 10 µM SAHA response. hit rate 0.56% among 360,000;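 active = activation above the average of all compounds screened plus 3 SD, cutoff fixed separately per campaign, cut at about 7.5% in these data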;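 also: 0% = DMSO wells and 100% = 10 µM SAHA wells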
CHOP UPR activ: activators of apoptotic arm of unfolded protein response (CHOP) | CHO-CHOP luciferase reporter, UPR activation, luminescence; percent of tunicamycin response over DMSO baseline | activation, % at 10 µM | hit rate 0.34% among 330,000 | AID 449763;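 active = at 10 µM dose, activation of 40% or more, normalized to positive control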;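 also: 100% = tunicamycin at 10 µg/mL and 0% = DMSO alone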
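Material: CHO-CHOP cells, stable luciferase reporter of PERK-eIF2a-CHOP signalling; quantity: 500 reporter cells seeded per well; buffer or medium: F12 medium containing 10% fetal bovine serum; compound: one dose, 10 µM in 0.5% DMSO; incubation: 6 h compound treatment, 37 °C; measured by: Steady-Glo luciferase luminescence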
GAA30 FXN cntr: counter-screen for GAA850 frataxin promoter activators: GAA30 promoter activation. HEK293 lucGAA30 FXN promoter luciferase, 24 h; DMSO = 0%, 5 µM ipriflavone = 100%. activation, % at 6 µM. shares compounds with FXN GAA850 act. hit rate 66% among 1,900. AID 588350;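 active = mean activation above the mean of solvent-only control wells plus 3 SD, cut at about 22% in these data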;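 also: counterscreen of GAA850 promoter hits where activity marks nonselective or luminescence artifacts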
GAA850 confirm: confirmation of GAA850 frataxin (FXN) promoter activators. shares compounds with FXN GAA850 act. HEK293 lucGAA850 FXN promoter luciferase reporter, 24 h; 100% = activation by SAHA. activation, % at 6 µM. hit rate 86% among 1,900. AID 588351;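 active = mean activation above a set limit taken from the primary screen, cut at about 8% in these data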;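 also: 0% = DMSO wells and 100% = 10 µM SAHA wells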
* marks the source's active call; other numbers are inactive results; / = no result shown.

SMILES	UPR XBP1 act	CHOP inh	FXN GAA850 act	CHOP UPR activ	GAA30 FXN cntr	GAA850 confirm
COc1ccc(NC(=O)N(C)C[C@@H]2OCc3cnnn3CCCC(=O)N([C@H](C)CO)C[C@@H]2C)cc1	/	/	0.6	/	/	/
CCOc1nc(C)ccc1-c1noc(-c2ccco2)n1	1.4	21.8	7.7*	2.8	53.4*	18.1*
COc1ccc(CNC(=O)c2cc(-c3ccc(OC)c(OC)c3)on2)cc1	0.9	50.4	-1.2	-2.1	/	/
Cc1ccnc2c(N3C(=O)C4C5C=CC(C5)C4(C)C3=O)cccc12 (configuration not stated)	0.2	9.5	0.7	-1.8	/	/
O=C(NCCN1CCOCC1)c1cc(-c2cccs2)on1	5.6	-1.2	17.4*	1.1	115.9*	55.5*
CC(=O)n1c(-c2ccccc2)c(CO)c2ccccc21	5.1	/	4.2	-0.8	/	/
Nc1ccc(-c2nc3ncccc3o2)c(Cl)c1	0.2	-15.9	8.7*	4.5	108.2*	41.4*
CCOC(=O)c1c(C)oc2c1C(=O)c1ccccc1C2=O	1.9	41.7	3.4	2.0	/	/
CCCOc1ccc(-c2c(=O)n(O)c3ccccc3[n+]2[O-])cc1	0.1	/	11.0*	7.4	94.9*	30.6*
CCN1C(=O)[C@H]2[C@@H](c3ccccc3)N3C(=O)N(c4cccc(F)c4)C(=O)[C@@]3(CC(C)C)[C@H]2C1=O	0.2	/	8.8*	-0.7	25.4*	7.1
CC1(C(=O)NS(=O)(=O)c2ccccc2Cl)CCN1C(=O)CCc1ccccc1 (configuration not stated)	/	/	-2.0	/	/	/
C/C(=N/NC(=O)c1ccc(Br)o1)C(C)C	1.7	-6.7	9.1*	5.5	15.8	7.0
CCOC(=O)c1ccc(NC(=O)c2ccccc2)cc1	2.4	-5.5	8.0*	7.0	78.6*	33.0*
O=C(NC1=NN(c2ccccc2)CC1)Nc1ccccc1F	2.9	47.1	8.5*	2.3	45.5*	18.2*
CN(C)c1ncnc2c1ncn2[C@H]1CN(Cc2ccc(Cl)cc2)C[C@@H](CO)O1	/	/	-0.2	/	/	/
C[C@H](CO)N1C[C@H](C)[C@@H](CN(C)S(=O)(=O)c2cn(C)cn2)OCc2cn(nn2)CCCC1=O	/	/	1.2	/	/	/
Cc1nc(SC(C(N)=O)c2ccccc2)c(C#N)c(C)c1C (configuration not stated)	-3.9	-1.9	1.2	0.7	/	/
COc1ccc(OCc2nc(N)nc(Nc3ccc(C)cc3)n2)cc1	4.4	49.8	8.8*	2.0	67.3*	25.0*
O=C(N(Cc1ccccc1)c1ccccn1)C12CC3CC(CC(C3)C1)C2	0.1	63.9	10.6*	-0.8	30.7*	11.3*
CCOC(=O)C1(C)CCN1C(=O)c1cccs1 (configuration not stated)	/	/	-0.3	/	/	/
CC[n+]1c(/C=C/N(C)c2ccccc2)oc2ccc(Cl)cc21	-1.2	6.6	-0.1	1.4	/	/
COc1cc2c3c(cccc3c1)C(=O)N(CCN1CCCC1)C2=O	/	/	27.4*	/	-28.8	131.3*
O=C(NCCN1CCOCC1)c1cc2sccc2n1Cc1ccc(F)cc1	-0.4	11.0	8.8*	-0.3	10.3	8.3*
COc1ccc(-c2csc(N3C(=N)SCC3=O)n2)cc1	-4.5	-13.4	10.4*	0.8	95.8*	28.4*
CCn1c(SCC(=O)NCc2ccccc2)nc2ccccc2c1=O	-2.0	7.5	2.3	-0.2	/	/
SMILES	UPR XBP1 act	CHOP inh	FXN GAA850 act	CHOP UPR activ	GAA30 FXN cntr	GAA850 confirm
CCc1cc(-c2cnnn2Cc2ccccc2)ccc1-c1cn(CC(C)C)nn1	/	/	-0.7	/	/	/
COC(=O)CN1C(=S)N(c2ccc(Cl)cc2)C(=O)C1CC(=O)Nc1ccc(F)cc1 (configuration not stated)	-2.4	29.1	-2.1	0.9	/	/
Cn1nc(-c2ccccc2)c(N2CCCCC2)cc1=O	0.5	2.4	2.3	-0.7	/	/
O=C(c1ccc([N+](=O)[O-])cc1Cl)N1CCN(Cc2ccccc2)CC1	/	/	-3.0	/	/	/
COc1cc(N2CCCC2)c(OC)cc1/C=C(/C#N)c1cccc(F)c1	/	28.8	-1.4	/	/	/
Cc1cc2nc(N)sc2cc1C	1.8	33.5	8.4*	4.5	108.8*	26.5*
CCCCOc1ccc(C(=O)NCC2(c3ccc(OC)cc3)CCOCC2)cc1	0.2	13.5	16.2*	3.0	12.6	6.0
O=C(CN1C(=O)c2ccccc2S1(=O)=O)c1ccc(F)cc1	-9.9	38.3	-7.8	-7.2	/	/
c1ccc2sc(-c3ccncc3)nc2c1	1.5	40.0	4.1	4.6	/	/
O=C(/C=C/c1ccccc1[N+](=O)[O-])c1ccc(F)cc1	2.6	-41.2	8.5*	2.3	57.0*	24.6*
c1ccc2c(c1)C1=NCCN1c1ccccc1-2	/	/	32.8*	/	5.7	150.3*
Oc1nc(Nc2ccc(F)cc2)sc1/C=C1\C=Nc2ccccc21	0.9	7.5	2.9	-1.0	/	/
COc1cccc(-c2ccc(SCc3ccccn3)nn2)c1	4.3	-27.8	8.7*	4.6	109.6*	36.3*
CCCCN(C(C)=O)c1c(CC)nc2ccc(C(=O)NCCOc3ccc(OC)cc3)cn12	/	/	-0.9	/	/	/
COc1cc(/C=N/Nc2ccnc(=O)[nH]2)ccc1O	-4.5	/	7.7*	1.6	30.9*	7.2
COc1ccc(Nc2cnn(-c3nc4ccccc4s3)c(=O)c2Cl)cc1	/	74.6*	20.1*	/	30.8*	39.1*
CC(=O)Oc1ccccc1C(=O)C=Cc1cccc([N+](=O)[O-])c1	/	/	16.8*	/	-50.5	22.0*
CCCS(=O)(=O)NC(=O)C1(C)CCN(C(=O)c2ccc(C(=O)OC)cc2)C1 (configuration not stated)	/	/	1.0	/	/	/
COc1ccc(-c2cc(CNc3nc(NC(C)C)nc4cc(-c5ccccc5)sc34)on2)cc1	/	/	-3.1	/	/	/
COc1ccccc1C(=O)Nc1nnc([C@@H]2C[C@H](O)[C@@H](CO)O2)s1	/	/	0.6	/	/	/
CCOC(=O)Cn1c(=O)cc(C)c2ccccc21	-0.2	2.4	-0.2	-0.9	/	/
C=CCNc1nc(SCC=C)nc2ccsc12	4.2	23.6	7.9*	-1.6	21.3	9.7*
O=C(Nc1nnc([C@@H]2C[C@H](O)[C@@H](CO)O2)s1)Nc1ccccc1Oc1ccccc1	/	/	0.1	/	/	/
O=c1[nH]c2ccccc2nc1/C=C(\O)c1cccs1	5.6	4.8	11.2*	3.0	115.8*	41.5*
O=C(NC1CC1)c1ccc(CSCc2ccc(Cl)cc2)o1	/	/	1.0	/	/	/
Nc1nc2ccccc2cc1-c1cccs1	1.2	/	7.8*	2.5	90.5*	34.2*
COc1ccc(OC)c(NC(=O)C2(C)CCN2C(=O)CCC2CCCC2)c1 (configuration not stated)	/	/	-0.9	/	/	/

Source: PubChem BioAssay
